Experimental data reported in BindingDB's records for doi:10.1016/j.bmc.2018.07.042 (Human Biomolecular Research Institute, 2018).

How the values were obtained:
[1] = biological target: T1, Cellular tumor antigen p53 (Homo sapiens, UniProt P04637); test: Induction of p53 transcriptional activity (unknown origin) expressed in HEK293 cells coexpressing TK-driven Rluc after 20 to 22 hrs by luciferase reporter gene assay
Summary of the method: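 Transient transfection of HEK-293 cells with a p53-Luc vector (13x p53-binding consensus response element) plus TK-driven Renilla luciferase for normalization. Protocol was as for the Wnt reporter, but final serum was 2.5%. Cells were treated or given DMSO for 20-22 h in triplicate. Firefly/Renilla signal relative to DMSO was fit by nonlinear regression for […].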

[2] = biological target: T1, Cellular tumor antigen p53; test: Activation of p53 in human MCF7 cell lysates assessed as increase in total p53 protein level by Western blot analysis

T1 sequence (P04637 whole entry): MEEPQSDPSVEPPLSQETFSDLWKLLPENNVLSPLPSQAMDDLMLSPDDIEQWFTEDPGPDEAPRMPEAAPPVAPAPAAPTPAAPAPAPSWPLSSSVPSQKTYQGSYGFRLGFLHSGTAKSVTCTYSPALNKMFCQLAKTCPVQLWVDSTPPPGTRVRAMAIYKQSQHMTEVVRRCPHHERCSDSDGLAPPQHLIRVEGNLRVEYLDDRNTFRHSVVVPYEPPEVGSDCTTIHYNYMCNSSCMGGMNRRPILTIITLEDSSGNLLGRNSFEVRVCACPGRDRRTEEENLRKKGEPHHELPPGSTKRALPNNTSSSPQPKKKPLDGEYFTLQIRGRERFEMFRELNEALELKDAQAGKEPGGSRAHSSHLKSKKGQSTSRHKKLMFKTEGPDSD

| EC50 [1] | EC50 [2] | SMILES |
| --- | --- | --- |
| > 5 µM |  | O=S(=O)(c1ccc(-n2cncn2)cc1)N1CCCc2ccccc21 |
| 0.012 µM |  | O=C1CCCN1c1ccc(S(=O)(=O)N2CCCc3ccccc32)cc1 |
| 0.004 µM |  | COc1ccc2c(c1)N(C)CCN2S(=O)(=O)c1ccc(N2CCCC2=O)cc1 |
| 0.002 µM | 0.018 µM | CN1CCN(S(=O)(=O)c2ccc(N3CCCC3=O)cc2)c2ccccc21 |
| 0.004 µM |  | Cc1ccc2c(c1)CCCN2S(=O)(=O)c1ccc(N2CCCC2=O)cc1 |
| 0.152 µM |  | CC(C)(C)c1ccc2c(c1)CCCN2S(=O)(=O)c1ccc(N2CCCC2=O)cc1 |
| 0.074 µM |  | CN1CCN(S(=O)(=O)c2ccc(N3CCC=N3)cc2)c2ccccc21 |
| 0.158 µM |  | CCCN(c1ccccc1)S(=O)(=O)c1ccc(N2CCCC2=O)cc1 |
| 0.065 µM |  | CN1CCN(S(=O)(=O)c2ccc(N3CCCC3)cc2)c2ccccc21 |
| 0.009 µM |  | COc1ccc2c(c1)CCCN2S(=O)(=O)c1ccc(N2CCCC2=O)cc1 |
